Activity calls are given as the source filed them. No cut-off for these calls is given here.

Results on 1 compound are retold here after ChEMBL document CHEMBL4699650, “SAR Investigation and Discovery of Water-Soluble 1-Methyl-1,4-dihydroindeno[1,2-c]pyrazoles as Potent Tubulin Polymerization Inhibitors” (J Med Chem, 2020).

A short description of series [1]: Selectivity index, ratio of GI50 for cytotoxicity against human L02 cells to GI50 for antiproliferation activity against human HepG2 cells assessed as cell growth inhibition measured after 72 hrs by MTT assay. The class given is toxicity, cell-based. Conditions: L02 cells and HepG2 cells, read-out: RatioGI50. An outline of the steps: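 MTT assay: cells seeded 4–7 × 10³/well, adhered overnight, exposed to a concentration series for 72 h. MTT (2.5 mg/mL stock) added for 4 h, crystals dissolved in DMSO, absorbance read at 570 nm. GI50 is mean ± SD of ≥3 independent experiments. Selectivity = GI50 on normal LO2 / GI50 on HepG2. Resistance fold = GI50 on resistant cells / GI50 on sensitive cells.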

The subject of series [2] is HepG2. As to the kind of experiment: Induction of apoptosis in human HepG2 cells assessed as late apoptotic cells at 5 nM incubated for 12 hrs by Annexin V-PE and 7-AAD staining based flow cytometry (reference value: 2.79%). The class given is functional. An outline of the steps:
(§1)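 HepG2 cells seeded at 3 × 10⁵ cells/well, adhered overnight, exposed at 5, 10 or 20 nM for 12 or 24 h. Harvested into Annexin V binding buffer and stained with annexin V-PE and 7-AAD for 15 min at room temperature in the dark, then analysed by flow cytometry. Gates: live (−/−), early apoptotic (+/−), late apoptotic (+/+), necrotic (−/+).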
(Flow cytometry measures light scatter and fluorescence of single cells or particles in a stream.)

For series [3], the system named is HepG2. As to the kind of experiment: Induction of apoptosis in human HepG2 cells assessed as PARP cleavage at 2.5 to 20 nM incubated for 24 hrs by western blot analysis. The class given is functional, cell-based. As to conditions: dose nM 2.5-20, time 24.0 hrs. An outline of the steps: (§2)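 Lysates (20 μg protein) separated by 10% PAGE and blotted to PVDF. Probed for Bax, Bcl-2, cleaved caspase-3 and cleaved PARP, detected by ECL and quantified by densitometry.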
For orientation: A western blot detects proteins with antibodies after separation by electrophoresis.

Series [4] deals with HepG2. As to the kind of experiment: Induction of cell cycle arrest in human HepG2 cells assessed as accumulation in G2/M phase incubated for 24 hrs by propidium iodide staining based flow cytometry. The class given is functional. Conditions: dose nM 5-20, time 24.0 hrs.
The test system of series [5] is HepG2. As to the kind of experiment: Induction of cell cycle arrest in human HepG2 cells assessed as accumulation in G1 phase at 20 nM incubated for 24 hrs by propidium iodide staining based flow cytometry (reference value: 60.76%). The class given is functional.
Series [6] concerns HepG2. Kind of series: Induction of apoptosis in human HepG2 cells assessed as necrotic cells at 5 nM incubated for 24 hrs by Annexin V-PE and 7-AAD staining based flow cytometry (reference value: 0.34 %). The class given is functional. Put shortly: as §1
For series [7], the system named is HepG2. Kind of series: Antitumor activity against human HepG2 cells xenografted in Balb/c nude mouse assessed as reduction in tumor volume at 25 mg/kg, ig qd administered for 21 days measured at 3 days interval during compound dosing relative to control. As to conditions: time 21 day. Also on record: scale not given: the % may be the effect or the level left. Type of series: functional. A general note: Xenograft models place foreign cells or tissue in a host animal.

The subject of series [8] is HepG2. As to the kind of experiment: Induction of apoptosis in human HepG2 cells assessed as necrotic cells at 10 nM incubated for 24 hrs by Annexin V-PE and 7-AAD staining based flow cytometry (reference value: 0.34 %). The class given is functional. Put shortly:
as §1

Series [9] has as its system HepG2. As to the kind of experiment: Induction of apoptosis in human HepG2 cells assessed as live cells at 10 nM incubated for 24 hrs by Annexin V-PE and 7-AAD staining based flow cytometry (reference value: 93.2%). Type of series: functional. An outline of the steps:
as §1

A further series concerns the target Tubulin (Homo sapiens) (UniProt P68371+Q9H4B7+P0DPH7+P68366+Q13509+Q71U36+P04350+Q3ZCM7+P07437+P68363+Q9BQE3+Q6PEY2+Q13885+Q9BVA1+Q9BUF5). As to the kind of experiment: Induction of microtubule cytoskeleton disruption in human HepG2 cells assessed as microtubule shrinkage to the cell border at 10 nM measured after 24 hrs by Hoechst 33342 staining based immunofluorescence confocal microscopy analysis. An outline of the steps:
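Fixed in ice-cold methanol/acetic acid 3:1, permeabilized 0.3% Triton X-100, blocked 5% BSA. Mouse anti-tubulin overnight at 4 °C, then TRITC anti-mouse IgG 2 h at 37 °C. Imaged by laser scanning confocal microscopy.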

Series [10] has as its system HepG2. As to the kind of experiment: Inhibition of cell migration in human HepG2 cells at 10 nM measured after 24 hrs by inverted light microscopy method based wound healing assay relative to control. Type of series: functional. An outline of the steps:
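Confluent HepG2 monolayer (seeded 3 × 10⁵ cells/well) scratched with a pipette tip and washed with PBS. Incubated in serum-free DMEM with compound at 2.5, 5 or 10 nM for 24 h; CA-4 run in parallel, DMSO as vehicle. Wound imaged at 0 and 24 h by inverted microscope and compared with control.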

Series [11] concerns HepG2. As to the kind of experiment: Induction of apoptosis in human HepG2 cells assessed as necrotic cells at 10 nM incubated for 12 hrs by Annexin V-PE and 7-AAD staining based flow cytometry (reference value: 0.55 %). Type of series: functional. Put shortly:
as §1

The test system of series [12] is HepG2. Kind of series: Induction of apoptosis in human HepG2 cells assessed as decrease in Bcl-2 expression incubated for 24 hrs by Western blot analysis. The class given is functional, cell-based. Conditions: dose nM 2.5-20, time 24.0 hrs. Put shortly: as §2
The subject of series [13] is HepG2. Kind of series: Induction of apoptosis in human HepG2 cells assessed as late apoptotic cells at 20 nM incubated for 24 hrs by Annexin V-PE and 7-AAD staining based flow cytometry (reference value: 2.33 %). The class given is functional. An outline of the steps: as §1
Series [14] concerns HepG2. As to the kind of experiment: Induction of cell cycle arrest in human HepG2 cells assessed as accumulation in G1 phase at 10 nM incubated for 24 hrs by propidium iodide staining based flow cytometry (reference value: 60.76%). The class given is functional.
Series [15] is described as follows: Lipophilicity, log P of the compound in DMSO and n-octanol at pH 7.4 incubated for 10 hrs under stirred condition by HPLC analysis. The class given is physicochemical. As to conditions: n-octanol / aqueous phase pH 7.4, pH 7.4. An outline of the steps: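 Partition between n-octanol and water: mixture stirred at room temperature for 10 h, then left at 4 °C overnight. Each phase analysed separately by HPLC on a C18 column. Log P taken from the ratio of peak areas in n-octanol and water.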

Series [16] can be described thus: Inhibition of porcine brain tubulin polymerization measured every 60 sec for 60 mins in presence of GTP by fluorescence assay. Further details: species or system Sus scrofa. An outline of the steps: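 Fluorescence kit assay using 2 mg/mL porcine brain tubulin with 2 mM MgCl₂, 0.5 mM EGTA, 1 mM GTP and 15% glycerol. Compound at various concentrations preincubated 1 min at 37 °C before adding the tubulin mix. Read at ex 355/em 460 nm every 60 s for 60 min. IC50 is the concentration giving 50% inhibition at 60 min; mean ± SD of ≥3 independent experiments.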

Series [17] has as its system HepG2. As to the kind of experiment: Induction of apoptosis in human HepG2 cells assessed as late apoptotic cells at 5 nM incubated for 24 hrs by Annexin V-PE and 7-AAD staining based flow cytometry (reference value: 2.33 %). Type of series: functional. An outline of the steps:
as §1

Series [18] concerns HepG2. As to the kind of experiment: Induction of cell cycle arrest in human HepG2 cells assessed as accumulation in G2/M phase at 5 nM incubated for 24 hrs by propidium iodide staining based flow cytometry (reference value: 12.59%). Type of series: functional.
Series [19] relates to HepG2. Kind of series: Induction of apoptosis in human HepG2 cells assessed as late apoptotic cells at 20 nM incubated for 12 hrs by Annexin V-PE and 7-AAD staining based flow cytometry (reference value: 2.79%). Type of series: functional. Put shortly: as §1
For series [20], the system named is HepG2. As to the kind of experiment: Induction of apoptosis in human HepG2 cells assessed as early apoptotic cells at 10 nM incubated for 12 hrs by Annexin V-PE and 7-AAD staining based flow cytometry (reference value: 4.52%). Type of series: functional. Put shortly: as §1
A short description of series [21]: Resistance index, ratio of GI50 for antiproliferation activity against human A549/Taxol cells to GI50 for antiproliferation activity against human A549 cells assessed as cell growth inhibition measured after 72 hrs by MTT assay.

One may read the inhibition as the change of the read-out against control, counted positive when it falls. In general, logD refers to the decadic logarithm of the distribution of all forms, ionised or not, between an organic phase and buffer at a given pH. The term IC50 denotes the concentration that gives 50% inhibition. For `CCOc1cccc(Nc2nn(C)c3c2Cc2cc(OCC)c(OCCCN)cc2-3)c1`, the selectivity ratio at 72 h in series [1] was determined as 118. For the same compound, the Activity in the series on HepG2 [2] was 3.53%; in the series with HepG2 [4] it was “Dose-dependent effect”; in the series on HepG2 [5], 3.11%; with HepG2 [6] it was 0.32%; in the series on HepG2 [7], 57%; in the series with HepG2 [8], 0.61%. For the same compound, the Activity in the series with HepG2 [9] was 75.5%; in the series with HepG2 [11], 0.92%; in the series on HepG2 [12], “Dose-dependent effect”; in the series on HepG2 [13], 10.7%; with HepG2 [14] it was 17.07%; with HepG2 [17] it was 4.33%. Besides, the Activity in the series with HepG2 [18] is on record as 19.78%; in the series with HepG2 [19], 6.42%; in the series with HepG2 [20], 9.58%. The outcome in the series with HepG2 [3] and on Tubulin (Homo sapiens) was Active. Moreover, at 0.01 µM the inhibition in the series with HepG2 [10] was 58%. In series [15], the logD at 10 h came to 1.7. Further, the half-maximal inhibitory concentration (IC50) in series [16] was found to be 3.7 µM. The RatioGI50 in [21] stood at 4.
